The values that follow come from ChEMBL document CHEMBL1124311, “Synthesis and antiallergy activity of 4-(diarylhydroxymethyl)-1-[3-(aryloxy)propyl]piperidines and structurally related compounds” (J Med Chem, 1989).

The structures appear in SMILES notation. Activity calls are given as the source filed them. No cut-off for these calls is given here.

The IC50 is the point on the concentration scale where inhibition reaches its midpoint. Higher therefore signals weaker potency.

Assay [1] is filed under the species Cavia porcellus. The assay is described as follows: Oral antiallergy activity in the guinea pig anaphylaxis (GPA) model, at a pretreatment time of 1 h. Type of assay: functional. To be noted: read-out: PD50. In short, it runs like this: (§1)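 Fasted, sensitized Dunkin-Hartley guinea pigs, randomized into control (N = 8) and test (N = 4) groups, dosed by gavage at 10 mL/kg in 0.5% Tween 80 in water; theophylline 100 mg/kg po as reference. At the stated pretreatment time, each animal was exposed to aerosolized 1% (w/v) egg albumin at 10 L air/min for up to 5 min. Protection meant no collapse within 5 min. PD50 was calculated by Litchfield–Wilcoxon.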

The species entered for assay [2] is Cavia porcellus. The assay is described as follows: Oral antiallergy activity in the guinea pig anaphylaxis (GPA) model, at a pretreatment time of 24 h. Type of assay: functional. The settings on record: read-out: PD50. In short, it runs like this:
as §1

The target in assay [3] is T1, Histamine H1 receptor (Cavia porcellus, UniProt P31389). The assay is described as follows: Inhibitory activity against Tritiated [3H]- mepyramine binding to histamine H1 receptor in guinea pig cerebral cortex. It is filed as tissue-based. In short, it runs like this: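 Guinea pig (Dunkin-Hartley) cerebral cortex homogenized in cold 50 mM Na-K phosphate pH 7.5, centrifuged at 48000g three times, resuspended 30 mL buffer/g tissue. Six concentrations (1e-5 to 1e-10 M) run in triplicate. IC50 derived by regression of logit % control binding vs log concentration.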
T1 sequence (P31389 whole entry): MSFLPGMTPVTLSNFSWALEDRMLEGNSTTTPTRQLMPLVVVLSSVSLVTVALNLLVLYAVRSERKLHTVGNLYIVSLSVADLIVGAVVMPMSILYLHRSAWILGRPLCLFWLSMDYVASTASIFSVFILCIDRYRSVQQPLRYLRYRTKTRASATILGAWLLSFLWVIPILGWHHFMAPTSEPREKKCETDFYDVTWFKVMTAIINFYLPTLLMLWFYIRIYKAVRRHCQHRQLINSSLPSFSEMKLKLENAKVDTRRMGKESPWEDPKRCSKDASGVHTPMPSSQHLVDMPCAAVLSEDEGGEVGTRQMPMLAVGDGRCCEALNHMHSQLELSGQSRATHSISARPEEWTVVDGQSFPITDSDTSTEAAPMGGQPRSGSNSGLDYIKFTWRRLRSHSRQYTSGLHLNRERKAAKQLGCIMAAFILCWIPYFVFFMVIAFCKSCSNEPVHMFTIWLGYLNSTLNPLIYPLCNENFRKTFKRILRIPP

Assay [4] concerns Rattus norvegicus. The assay is described as follows: Oral antiallergy activity in the passive foot anaphylaxis (PFA) model of rat, at a dose of 1.0 (mg/kg); Activity between positive and negative control groups. Type of assay: functional, organism-based.
The test system of assay [5] is Rattus norvegicus. The assay is described as follows: Oral antiallergy activity in the passive foot anaphylaxis (PFA) model of rat, at a dose of 0.5 (mg/kg); Activity between positive and negative control groups. Type of assay: functional, organism-based.
Assay [6] concerns Rattus norvegicus. The assay is described as follows: Oral antiallergy activity in the passive foot anaphylaxis (PFA) model of rat, at a dose of 3.16 (mg/kg); Activity greater than positive control group. Type of assay: functional, organism-based.
The species named for assay [7] is Cavia porcellus. The assay is described as follows: Oral antiallergy activity in the guinea pig anaphylaxis (GPA) model of, at a pretreatment time of 5 h. To be noted: read-out: PD50. It is filed as functional. In short, it runs like this: as §1
Assay [8] relates to Rattus norvegicus. The assay is described as follows: Oral antiallergy activity in the passive foot anaphylaxis (PFA) model of rat, at a dose of 0.5 (mg/kg); not significantly different from negative control group. Type of assay: functional, organism-based.
For assay [9], the species on record is Cavia porcellus. The assay is described as follows: Oal antiallergy activity in the guinea pig anaphylaxis (GPA) model, at a pretreatment time of 24 h. Type of assay: functional. The settings on record: read-out: PD50. In short, it runs like this:
as §1

The species entered for assay [10] is Cavia porcellus. The assay is described as follows: Oal antiallergy activity in the guinea pig anaphylaxis (GPA) model of, at a pretreatment time of 5 h. The settings on record: read-out: PD50. Type of assay: functional. In short, it runs like this:
as §1

The target of assay [11] is T1, Histamine H1 receptor. The assay is described as follows: Inhibitory activity against Tritiated [3H]- mepyramine binding to Histamine H1 receptor in guinea pig cerebral cortex. It is filed as tissue-based. In short, it runs like this:
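Guinea pig (Dunkin-Hartley) cerebral cortex homogenised in cold 50 mM Na-K phosphate pH 7.5, washed by repeated 48000g spins, membranes resuspended at 30 mL buffer/g wet tissue. Incubated with 1.5 nM (final) [3H]mepyramine for 20 min at 25 °C. Stopped by cold-buffer washing and GF/B filtration, then scintillation counting. Six concentrations (1e-5 to 1e-10 M) in triplicate. IC50 from regression of logit % control binding vs log concentration.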

Assay [12] deals with Rattus norvegicus. The assay is described as follows: Oral antiallergy activity in the passive foot anaphylaxis (PFA) model of rat, at a dose of 1.0 (mg/kg); not significantly different from negative control group. Type of assay: functional, organism-based.
The test system of assay [13] is Rattus norvegicus. The assay is described as follows: Oral antiallergy activity in the passive foot anaphylaxis (PFA) model of rat, at a dose of 10 (mg/kg); Activity greater than positive control group. Type of assay: functional, organism-based.
Assay [14] relates to Rattus norvegicus. The assay is described as follows: Oral antiallergy activity in the passive foot anaphylaxis (PFA) model of rat, at a dose of 3.16 (mg/kg); Activity equal to positive control group. Type of assay: functional, organism-based.
The subject of assay [15] is Rattus norvegicus. The assay is described as follows: Oral antiallergy activity in the passive foot anaphylaxis (PFA) model of rat, at a dose of 10 (mg/kg); Not significantly different from negative control group. Type of assay: functional, organism-based.
The test system of assay [16] is Rattus norvegicus. The assay is described as follows: Oral antiallergy activity in the passive foot anaphylaxis (PFA) model of rat, at a dose of 10 (mg/kg); Activity equal to positive control group. Type of assay: functional, organism-based.
The species entered for assay [17] is Rattus norvegicus. The assay is described as follows: Oral antiallergy activity in the passive foot anaphylaxis (PFA) model of rat, at a dose of 3.16; Activity equal to positive control group. It is filed as functional, organism-based.
The species named for assay [18] is Cavia porcellus. The assay is described as follows: Oral antiallergy activity in the guinea pig anaphylaxis (GPA) model of, at a pretreatment time of 6 h. It is filed as functional. The settings on record: read-out: PD50. In short, it runs like this:
as §1

Assay [19] relates to Rattus norvegicus. The assay is described as follows: Oral antiallergy activity in the passive foot anaphylaxis (PFA) model of rat, at a dose of 10 (mg/kg); not significantly different from negative control group. Type of assay: functional, organism-based.
For assay [20], the system named is Rattus norvegicus. The assay is described as follows: Oral antiallergy activity in the passive foot anaphylaxis (PFA) model of rat, at a dose of 3.16 (mg/kg); - indicates not significantly different from negative control group. Type of assay: functional, organism-based.
Assay [21] deals with Rattus norvegicus. The assay is described as follows: Oral antiallergy activity in the passive foot anaphylaxis (PFA) model of rat, at a dose of 1.0 (mg/kg);not significantly different from negative control group. It is filed as functional, organism-based.
Assay [22] concerns Rattus norvegicus. The assay is described as follows: Oral antiallergy activity in the passive foot anaphylaxis (PFA) model of rat, at a dose of 3.16 (mg/kg); Activity between positive and negative control groups. Type of assay: functional, organism-based.
The test system of assay [23] is Rattus norvegicus. The assay is described as follows: Oral antiallergy activity in the passive foot anaphylaxis (PFA) model of rat, at a dose of 1.0 (mg/kg). It is filed as functional, organism-based.

Turning to `CCOC(=O)c1ccc(OCCCN2CCC(C(O)(c3ccc(F)cc3)c3ccc(F)cc3)CC2)cc1.Cl`, the ED50 in the assay listed under Cavia porcellus [1] stood at 1 mg/kg; in the assay listed under Cavia porcellus [2], 0.37 mg/kg; in the assay listed under Cavia porcellus [7], 0.44 mg/kg. For the same compound, the IC50 at Histamine H1 receptor [3] was 956 nM. The PFA entry in the assay with Rattus norvegicus [4] and with Rattus norvegicus [5] was “Weak activity” each time. The PFA result with Rattus norvegicus [6] was “Active”.

Take `COC(=O)c1ccc(OCCCN2CCC(C(O)(c3ccc(F)cc3)c3ccc(F)cc3)CC2)cc1`: the figures for the ED50 in the assay listed under Cavia porcellus [1], in the assay listed under Cavia porcellus [2] and in the assay listed under Cavia porcellus [7] were 0.72 mg/kg, 2.04 mg/kg and 0.32 mg/kg, respectively. Besides, on Histamine H1 receptor [3], the IC50 came to 63 nM. For the same compound, the PFA entry in the assay with Rattus norvegicus [4] was “Weak activity”. Further, in the assay on Rattus norvegicus [8], the PFA entry is “inactive”. For the same compound, the PFA result with Rattus norvegicus [6] is “Active”.

Regarding `O=c1[nH]c2ccccc2n1CCCN1CCN(C(c2ccccc2)c2ccccc2)CC1` [OXATOMIDE], the ED50 in the assay filed under Cavia porcellus [9] was 10 mg/kg; in the assay listed under Cavia porcellus [10] it was 1 mg/kg. The same compound displayed an IC50 on Histamine H1 receptor [11] of 9 nM.

For the compound `COc1cc(C(C)=O)ccc1OCCCN1CCC(C(O)(c2ccccc2)c2ccccc2)CC1`, the values for the ED50 in the assay filed under Cavia porcellus [1], in the assay filed under Cavia porcellus [2] and in the assay filed under Cavia porcellus [7] were 0.57 mg/kg, 1.4 mg/kg and 0.35 mg/kg, respectively. Further, the IC50 on Histamine H1 receptor [3] was 42 nM. Further, the PFA result in the assay on Rattus norvegicus [12] is “inactive”. For the same compound, the PFA result in the assay with Rattus norvegicus [13] and in the assay with Rattus norvegicus [14] was “Active” each time.

Take `COc1cc(C(C)=O)ccc1OCCCN1CCC(C(O)c2ccccc2)CC1` (stereo not given): the PFA entry with Rattus norvegicus [15] is “Not significantly different from negative control group”.

Consider `Cc1ccc(OCCCN2CCC(C(O)(c3ccc(F)cc3)c3ccc(F)cc3)CC2)cc1`, for which the PFA entry in the assay on Rattus norvegicus [12], in the assay on Rattus norvegicus [16] and in the assay filed under Rattus norvegicus [17] was “Activity equal to positive control group” each time.

Consider `CC(C)(C)c1ccc(C(O)CCCN2CCC(C(O)(c3ccccc3)c3ccccc3)CC2)cc1` (stereo not given) [TERFENADINE], for which the ED50 in the assay filed under Cavia porcellus [1] was 1 mg/kg; in the assay listed under Cavia porcellus [18] it was 3.2 mg/kg. Besides, the PFA entry in the assay on Rattus norvegicus [19] is “inactive”.

On to `OC(c1ccc(F)cc1)(c1ccc(F)cc1)C1CCN(CCCCc2ccccc2)CC1`, for which, in the assay on Rattus norvegicus [20], the PFA result was “Not significantly different from negative control group”.

Turning to `COc1cc(C(C)=O)ccc1OCCCN1CCC(C(O)(c2ccc(F)cc2)c2ccc(F)cc2)CC1`, the ED50 worked out at 1.78 mg/kg in the assay listed under Cavia porcellus [1], 0.78 mg/kg in the assay filed under Cavia porcellus [2] and 0.18 mg/kg in the assay filed under Cavia porcellus [7]. At Histamine H1 receptor [3], this compound came in with an IC50 of 8 nM. The PFA entry in the assay with Rattus norvegicus [12] was “inactive”. Further, the PFA entry in the assay with Rattus norvegicus [13] and in the assay on Rattus norvegicus [14] was “Active” in each case.

With `CS(=O)(=O)Nc1ccc(OCCCN2CCC(C(O)(c3ccc(F)cc3)c3ccc(F)cc3)CC2)cc1`, the PFA entry was “Activity between positive and negative control groups” with Rattus norvegicus [21]; “Activity between positive and negative control groups” in the assay with Rattus norvegicus [13]; “Activity between positive and negative control groups” in the assay with Rattus norvegicus [22].

Turning to `O=C(O)c1ccc(OCCCN2CCC(C(O)(c3ccc(F)cc3)c3ccc(F)cc3)CC2)cc1`, the PFA result was “Activity between positive and negative control groups” in the assay with Rattus norvegicus [5]; “Activity between positive and negative control groups” in the assay on Rattus norvegicus [22]; “Activity between positive and negative control groups” in the assay on Rattus norvegicus [23].
